The text below walks through data of ChEMBL document CHEMBL1123794, “Synthesis, conformation, and dopaminergic activity of 5,6-ethano-bridged derivatives of selective dopaminergic 3-benzazepines” (J Med Chem, 1987).

Assay [1] is described as follows: Tested for dopamine-sensitive adenylate cyclase stimulation expressed as ED50. In kind it is functional. In short, it runs like this:
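EC50 is the concentration giving 50% of the maximal adenylate cyclase stimulation attainable with that same compound.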

Assay [2] deals with D(1A) dopamine receptor (Rattus norvegicus) (UniProt P18901). Nature of the assay: Inhibitory activity against Dopamine receptor D1 by displacement of [3H]fenoldopam from homogenated rat striatum.
A short description of assay [3]: Tested for dopamine-sensitive adenylate cyclase stimulation expressed as %DA stimulation at 10 uM. In kind it is functional.
The nature of assay [4]: Tested for dopamine-sensitive adenylate cyclase stimulation. In kind it is functional.
Assay [5] has as its target D(2) dopamine receptor (Bos taurus) (UniProt P20288). The experiment in a line: Inhibitory activity against Dopamine receptor D2 by displacement of [3H]spiroperidol from bovine pituitary at 10 uM.

D(1A) dopamine receptor (Rattus norvegicus), sequence (P18901 whole entry): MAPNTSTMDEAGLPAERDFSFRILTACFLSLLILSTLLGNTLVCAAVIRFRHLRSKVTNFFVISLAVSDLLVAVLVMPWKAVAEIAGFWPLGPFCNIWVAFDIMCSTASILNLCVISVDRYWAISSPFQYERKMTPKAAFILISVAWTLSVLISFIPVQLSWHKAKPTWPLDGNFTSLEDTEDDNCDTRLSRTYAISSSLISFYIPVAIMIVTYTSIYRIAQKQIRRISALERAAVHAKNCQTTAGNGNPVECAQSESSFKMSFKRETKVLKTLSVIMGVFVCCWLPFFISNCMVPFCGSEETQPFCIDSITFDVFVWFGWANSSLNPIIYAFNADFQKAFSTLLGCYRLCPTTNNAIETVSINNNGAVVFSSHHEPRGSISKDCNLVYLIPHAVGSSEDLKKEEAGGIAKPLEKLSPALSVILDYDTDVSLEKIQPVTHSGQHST
D(2) dopamine receptor (Bos taurus), sequence (P20288 whole entry): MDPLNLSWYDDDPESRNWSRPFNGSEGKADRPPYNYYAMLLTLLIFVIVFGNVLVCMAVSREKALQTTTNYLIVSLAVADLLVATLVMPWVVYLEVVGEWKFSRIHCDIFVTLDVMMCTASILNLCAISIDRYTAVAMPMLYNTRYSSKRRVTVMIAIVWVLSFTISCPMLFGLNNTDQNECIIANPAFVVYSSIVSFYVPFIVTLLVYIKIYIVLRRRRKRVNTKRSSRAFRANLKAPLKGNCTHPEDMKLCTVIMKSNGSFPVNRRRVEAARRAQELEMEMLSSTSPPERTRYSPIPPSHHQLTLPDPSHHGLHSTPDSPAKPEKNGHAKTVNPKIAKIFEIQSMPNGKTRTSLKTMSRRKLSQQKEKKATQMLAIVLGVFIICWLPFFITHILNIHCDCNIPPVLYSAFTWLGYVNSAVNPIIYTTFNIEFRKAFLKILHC

For `Oc1cc2c(cc1O)[C@@H](c1ccccc1)CNCC2`, in assay [1], the ED50 was 63 nM. In assay [2], this compound had a K bind of 0.0051 µM. In addition, the DA stim in assay [3] amounted to 66%.

In turn, `Oc1cc2c3c(c1O)CC[C@H]3CNC[C@@H]2c1ccccc1` returned a Control in assay [4] of 20%. Besides, in assay [2], the K bind amounted to 1.22 µM. The inhibition in assay [5] came out at 0%. Moreover, the DA stim in assay [3] was 15%.

Take `Oc1cc2c3c(c1O)CC[C@@H]3CNC[C@@H]2c1ccccc1`: the ED50 in assay [1] came to 430 nM. Further, the K bind in assay [2] amounted to 0.024 µM. For the same compound, the inhibition in assay [5] was found to be 14%. This compound came in with a DA stim in assay [3] of 62%.

As to `NCCc1ccc(O)c(O)c1`, the ED50 in assay [1] came out at 3500 nM.
